In the array DNA melting data of Ke et al. (doi:10.1101/2024.01.08.574731) one finds folding enthalpy and Tm data, which are given here for 36 sequences.

A short description of data set [1]: folding enthalpy; higher = less favourable; fluorescence melt of hairpins on a sequencing array, two-state fit. Conditions: sodium 0.088 M. In a few lines: (§1)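 To match UV melts, fitted temperatures were raised by 9.35 °C. These fits were bootstrapped two-state models that gave melting temperature and folding enthalpy, combined by inverse variance over four replicates. The input was normalised Cy3 fluorescence of library hairpins with annealed Cy3 and quencher oligos on a sequenced MiSeq flow cell, imaged in 50 mM Na-HEPES pH 8.0, 25 mM NaCl in 2.5 °C steps up to 60 °C.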

The nature of data set [2]: melting temperature; fluorescence melt of hairpins on a sequencing array, two-state fit, raised by 9.35 °C to match UV melts. Conditions: sodium 0.088 M. In a few lines:
as §1

For the sequence GAGGGCGAAAGCCCCCTC ((((((....)))..))), in data set [1], the folding enthalpy is -7.33 kcal/mol. Besides, the Tm in data set [2] came out at 42.7 °C.

As for GAGGGCGAAAGCCTCCTC ((((((....)))..))), the folding enthalpy in data set [1] was -9.66 kcal/mol. The Tm in data set [2] was 40.5 °C.

In the case of GAGGGCGAAAGCCTCTC ((((((....))).))), the folding enthalpy in data set [1] was -16.1 kcal/mol. Further, the Tm in data set [2] was determined as 53.2 °C.

Turning to GAGGGCGAAAGCCTTCTC ((((((....)))..))), the folding enthalpy in data set [1] is -16.6 kcal/mol. In data set [2], the Tm is 52 °C.

On to GAGGGCGCGAAAGCGCTC (((..(((....)))))), for which the folding enthalpy in data set [1] was -7.69 kcal/mol. In addition, the Tm in data set [2] stood at 42.5 °C.

Turning to GAGGGCGGAAACACCCCC (.(((.(....).))).), the folding enthalpy in data set [1] is -16.4 kcal/mol. The Tm in data set [2] worked out at 30.9 °C.

Turning to GAGGGCGGAAACGCTCTC (((.(((....))).))), the folding enthalpy in data set [1] was -31.9 kcal/mol. Moreover, the Tm in data set [2] was 57.2 °C.

For the sequence GAGGGGGGAAACCCCCCC (.(((((....))))).), in data set [1], the folding enthalpy is -8.39 kcal/mol. The Tm in data set [2] came out at 52.5 °C.

On to GAGGTACGAAAGTACTC (((.(((....)))))), for which, in data set [1], the folding enthalpy is -13.6 kcal/mol. Besides, the Tm in data set [2] is 45.8 °C.

Regarding GAGGTACGAAAGTAGCTC (((.(((....))).))), in data set [1], the folding enthalpy is -44.4 kcal/mol. The Tm in data set [2] was 57.9 °C.

Turning to GAGGTACGAAAGTATCTC (((.(((....))).))), the folding enthalpy in data set [1] was -32.3 kcal/mol. In addition, in data set [2], the Tm worked out at 50.5 °C.

On to GAGGTAGGAAACTACCCC (.(((((....))))).), for which, in data set [1], the folding enthalpy was -12.1 kcal/mol. Moreover, the Tm in data set [2] worked out at 39.1 °C.

With GAGGTAGGAAACTACCTC (((((((....))))))), the folding enthalpy in data set [1] was -37.2 kcal/mol. Moreover, the Tm in data set [2] was 60 °C.

Take GAGGTCGGAAACGACCCC (.(((((....))))).): in data set [1], the folding enthalpy was -9.23 kcal/mol. Moreover, the Tm in data set [2] amounted to 48.3 °C.

GAGGTCGGAAACGACTTC ((.((((....)))).)): the folding enthalpy in data set [1] was -20.9 kcal/mol. Moreover, in data set [2], the Tm was found to be 48.6 °C.

For the sequence GAGGTGACGAAAGTCCTC (((..(((....)))))), in data set [1], the folding enthalpy was -17.6 kcal/mol. The Tm in data set [2] was found to be 34.9 °C.

Take GAGGTGGGAAACCACTTC ((.((((....)))).)): the folding enthalpy in data set [1] was -21.4 kcal/mol. Further, in data set [2], the Tm was 46 °C.

On to GAGGTGGGAAACCGCCTC ((((.((....)).)))), for which the folding enthalpy in data set [1] was -46.9 kcal/mol. In data set [2], the Tm is 57.1 °C.

As for GAGGTTCCGAAAGGACTC (((..(((....)))))), in data set [1], the folding enthalpy is -14.9 kcal/mol. Further, in data set [2], the Tm turned out to be 31.6 °C.

With GAGGTTGCGAAAGCACTC (((..(((....)))))), the folding enthalpy in data set [1] is -11.3 kcal/mol. The Tm in data set [2] is 33.9 °C.

As for GAGGTTGGAAACAGTCTC (((..((....))..))), the folding enthalpy in data set [1] was -10.1 kcal/mol. Also, in data set [2], the Tm came out at 25.6 °C.

With GAGTAACCGAAAGGTCTC (((..(((....)))))), the folding enthalpy in data set [1] is -16.7 kcal/mol. Further, the Tm in data set [2] was found to be 33.2 °C.

On to GAGTAACGAAAGTTTCTC (((.(((....))).))), for which the folding enthalpy in data set [1] is -30.1 kcal/mol. For the same sequence, the Tm in data set [2] is 40.3 °C.

Consider GAGTAAGGAAACTTACCC (.(((((....))))).), for which, in data set [1], the folding enthalpy is -14.6 kcal/mol. Also, the Tm in data set [2] came to 28.4 °C.

As for GAGTACCCGAAAGGGCTC (((..(((....)))))), in data set [1], the folding enthalpy is -15.3 kcal/mol. Further, the Tm in data set [2] came out at 32.4 °C.

For GAGTACGAAAGTAAACTC ((((((....)))..))), the folding enthalpy in data set [1] is -26.2 kcal/mol. In addition, the Tm in data set [2] amounted to 35.9 °C.

Turning to GAGTACGAAAGTAATCTC ((((((....)))..))), the folding enthalpy in data set [1] was -27.2 kcal/mol. Moreover, in data set [2], the Tm is 42.5 °C.

With GAGTACGAAAGTACACTC ((((((....)))..))), the folding enthalpy in data set [1] is -16.2 kcal/mol. Further, in data set [2], the Tm is 48.3 °C.

For the sequence GAGTACGAAAGTACCCTC ((((((....)))..))), in data set [1], the folding enthalpy is -13.2 kcal/mol. Further, the Tm in data set [2] amounted to 38.6 °C.

GAGTACGAAAGTAGACTC ((((((....)))..))): in data set [1], the folding enthalpy was -16.8 kcal/mol. The Tm in data set [2] stood at 35.8 °C.

In the case of GAGTACGAAAGTATACTC ((((((....)))..))), the folding enthalpy in data set [1] was -19.7 kcal/mol. Further, the Tm in data set [2] was 34.4 °C.

As for GAGTACGGAAACGTACCC (.(((((....))))).), in data set [1], the folding enthalpy was -15.5 kcal/mol. For the same sequence, the Tm in data set [2] came out at 42.2 °C.

Consider GAGTAGCGAAAGCTTCTC (((.(((....))).))), for which, in data set [1], the folding enthalpy was -26.4 kcal/mol. The Tm in data set [2] worked out at 47.2 °C.

On to GAGTAGGAAACTACTC ((((((....)))))), for which the folding enthalpy in data set [1] was -30.1 kcal/mol. In data set [2], the Tm turned out to be 51.1 °C.

Turning to GAGTAGGCGAAAGCCCTC (((..(((....)))))), the folding enthalpy in data set [1] is -10.8 kcal/mol. For the same sequence, the Tm in data set [2] came to 35.4 °C.

For GAGTAGGGAAACCTACTC (((((((....))))))), in data set [1], the folding enthalpy is -46.6 kcal/mol. Also, the Tm in data set [2] was 57 °C.
